This test concerns the target C-X-C chemokine receptor type 4 (Homo sapiens, UniProt P61073). Nature of the test: Agonist activity at CXCR4 in human SupT1 cells assessed as increase Ca2+ influx at 2 uM by fura-2/AM dye-based fluorescence analysis. It is filed as functional, cell-based. The gist of the method: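 They were loaded at 10^7 cells/mL with 2 μM fura-2/AM and 5 μM probenecid for 30 min, then resuspended at 2 × 10^6 cells/mL. After a 2 min baseline, peptide was added. Ex 340/380 nm, em 510 nm.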

Activity calls are given as the source filed them. The rule behind the calls is not given here.

Sequence of C-X-C chemokine receptor type 4 (P61073 whole entry): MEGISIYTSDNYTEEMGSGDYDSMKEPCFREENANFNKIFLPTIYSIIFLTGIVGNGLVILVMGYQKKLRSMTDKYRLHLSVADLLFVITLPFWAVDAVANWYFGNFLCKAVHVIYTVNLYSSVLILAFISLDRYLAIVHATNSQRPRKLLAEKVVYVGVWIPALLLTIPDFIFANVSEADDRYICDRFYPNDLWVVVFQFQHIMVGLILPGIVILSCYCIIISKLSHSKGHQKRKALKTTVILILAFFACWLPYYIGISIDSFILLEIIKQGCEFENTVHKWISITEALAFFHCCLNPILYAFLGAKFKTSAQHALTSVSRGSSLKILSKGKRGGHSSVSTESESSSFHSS

Take `CC(C)C[C@@H](N)C(=O)NCC(=O)N[C@H](C)C(=O)N[C@H](CO)C(=O)N[C@H](Cc1c[nH]c2ccccc12)C(=O)N[C@H](Cc1cnc[nH]1)C(=O)N[C@H](CCCNC(=N)N)C(=O)N1CCC[C@@H]1C(=O)N[C@H](CC(=O)O)C(=O)N[C@H](CCCCN)C(=O)NCCOCCOCCOCCC(=O)N[C@@H](CCCCNC(=O)CCOCCOCCOCCNC(=O)[C@H](CCCNC(=N)N)NC(=O)[C@H](Cc1ccc(O)cc1)NC(=O)[C@H](CO)NC(=O)[C@H](CC(C)C)NC(=O)[C@H](CO)NC(=O)[C@@H](NC(=O)[C@@H]1CCCN1C(=O)[C@@H](N)CCCCN)C(C)C)C(N)=O`: the outcome was Active.

The values above are taken from ChEMBL document CHEMBL4428122, “Design, synthesis, and biological characterization of novel PEG-linked dimeric modulators for CXCR4” (Bioorg Med Chem, 2016).
